Data from EPA's CvTdb concentration-time database.

Columns and labels:
[1] = tested on: Mouse; test: concentration in plasma after dosing; conditions: dosed: 2,4-Dichlorophenoxyacetic acid, 1.0 mg/kg, iv, Male, B6C3F1
[2] = tested on: Rat; test: concentration in plasma after dosing; conditions: 4 h; dosed: 2-Hydroxy-4-methoxybenzophenone; 500 mg/kg; oral; Male; F344
[3] = tested on: Mouse; test: concentration in plasma after dosing; conditions: 3 h; dosed: 2-Hydroxy-4-methoxybenzophenone; 250 mg/kg; oral; Male; B6C3F1
[4] = tested on: Rat; test: concentration in plasma after dosing; conditions: dosed: 2-Hydroxy-4-methoxybenzophenone, 250 mg/kg, oral, Female, F344
[5] = tested on: Mouse; test: concentration in plasma after dosing; conditions: 10 min; dosed: 2-Hydroxy-4-methoxybenzophenone; 500 mg/kg; oral; Male; B6C3F1
[6] = tested on: Mouse; test: concentration in plasma after dosing; conditions: 2 h; dosed: 2-Hydroxy-4-methoxybenzophenone; 500 mg/kg; oral; Female; B6C3F1
[7] = tested on: rat; test: amount in urine after dosing (umol); conditions: inhalation, duration: 4 hr, F344 (Harlan Winkelmann)
[8] = tested on: Rat; test: concentration in plasma after dosing; conditions: dosed: Methyleugenol, 37 mg/kg, oral, Female, F344/N
[9] = tested on: Rat; test: concentration in plasma after dosing; conditions: dosed: Methyleugenol, 37 mg/kg, oral, Male, F344/N
[10] = tested on: Rat; test: concentration in plasma after dosing; conditions: 1 h; dosed: Methyleugenol; 37 mg/kg; oral; Male; F344/N
[11] = tested on: Rat; test: concentration in brain after dosing; conditions: 6 h; dosed: Perfluorohexane-1-sulphonic acid – potassium salt; 16 mg/kg; oral; Female; Harlan Sprague Dawley
[12] = tested on: Rat; test: concentration in liver after dosing; conditions: 12 h; dosed: Perfluorohexane-1-sulphonic acid – potassium salt; 16 mg/kg; oral; Female; F344
[13] = tested on: Rat; test: concentration in liver after dosing; conditions: 3 h; dosed: Perfluorohexane-1-sulphonic acid – potassium salt; 16 mg/kg; oral; Female; F344
[14] = tested on: Rat; test: concentration in plasma after dosing; conditions: 1 h; dosed: Perfluorohexane-1-sulphonic acid – potassium salt; 16 mg/kg; oral; Male; F344
[15] = tested on: Rat; test: concentration in liver after dosing; conditions: 24 h; dosed: Perfluorohexane-1-sulphonic acid – potassium salt; 16 mg/kg; oral; Female; Harlan Sprague Dawley
[16] = tested on: Rat; test: concentration in kidney after dosing; conditions: 96 h; dosed: Perfluorohexane-1-sulphonic acid – potassium salt; 16 mg/kg; oral; Female; Harlan Sprague Dawley
[17] = tested on: Rat; test: concentration in liver after dosing; conditions: 96 h; dosed: Perfluorohexane-1-sulphonic acid – potassium salt; 16 mg/kg; oral; Female; Harlan Sprague Dawley
[18] = tested on: Rat; test: concentration in liver after dosing; conditions: 6 h; dosed: Perfluorohexane-1-sulphonic acid – potassium salt; 16 mg/kg; oral; Female; F344
[19] = tested on: Rat; test: concentration in liver after dosing; conditions: 3 h; dosed: Perfluorohexane-1-sulphonic acid – potassium salt; 16 mg/kg; oral; Female; Harlan Sprague Dawley
[20] = tested on: Rat; test: concentration in plasma after dosing; conditions: 50 min; dosed: Pyridine; 10 mg/kg; iv; Male; F344
[21] = tested on: Rat; test: concentration in plasma after dosing; conditions: dosed: Pyridine, 5 mg/kg, oral, Male, F344
[22] = tested on: Rat; test: concentration in brain after dosing; conditions: 6 h; dosed: alpha-Thujone; 50 mg/kg; oral; Female; Harlan Sprague Dawley
[23] = tested on: Rat; test: concentration in plasma after dosing; conditions: 10 min; dosed: alpha-Thujone; 25 mg/kg; oral; Male; Harlan Sprague Dawley
[24] = tested on: Rat; test: concentration in brain after dosing; conditions: 3 h; dosed: alpha-Thujone; 25 mg/kg; oral; Female; Harlan Sprague Dawley
[25] = tested on: Rat; test: concentration in plasma after dosing; conditions: 12 h; dosed: alpha-Thujone; 50 mg/kg; oral; Female; Harlan Sprague Dawley
[26] = tested on: Rat; test: concentration in plasma after dosing; conditions: 0.5 h; dosed: alpha-Thujone; 50 mg/kg; oral; Male; Harlan Sprague Dawley
[27] = tested on: Rat; test: concentration in plasma after dosing; conditions: 12 h; dosed: alpha-Thujone; 50 mg/kg; oral; Female; Harlan Sprague Dawley; remark: listed apart in the source
[28] = tested on: Rat; test: concentration in brain after dosing; conditions: 3 h; dosed: alpha-Thujone; 25 mg/kg; oral; Male; Harlan Sprague Dawley
[29] = tested on: human; test: concentration in blood after dosing; negative times count back from the end of exposure; conditions: dosed: trichloroethylene, 100 ppm, inhalation, duration: 4 hr, person
Outline: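 Points were largely digitised from plot screenshots with WebPlotDigitizer or otherwise copied from tables, and they remain in the units each source reported. They come from published in vivo toxicokinetic studies and two structured collections. Sampling and analytical methods follow each source and were often not reported.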

O=C(O)COc1ccc(Cl)cc1Cl [2,4-Dichlorophenoxyacetic acid]
[1]
Conditions	concentration in plasma [µg/mL]
0.5 h	6.07
2.5 min	8.15
3 h	0.446
10 min	8.34

O=C(c1ccccc1)c1ccc(O)cc1O [2,4-Dihydroxybenzophenone]
Conditions	concentration in plasma [µg/mL]
[2]	0.181
[3]	0.316
[5]	1.69
[6]	0.104

[4]
Conditions	concentration in plasma [µg/mL]
3 h	0.148
10 min	0.119

CC(C)(O)CO [2-methyl-1,2-propanediol]
[7]
Conditions	amount in urine
5.902 h, dosed: ethyl tert-butyl ether, 4.5 ppm	0.0942
5.941 h, dosed: methyl tert-butyl ether, 38.7 ppm	1.91
5.99 h, dosed: ethyl tert-butyl ether, 40.6 ppm	0.962
11.87 h, dosed: ethyl tert-butyl ether, 4.5 ppm	0.122
11.94 h, dosed: methyl tert-butyl ether, 38.7 ppm	1.17
11.96 h, dosed: ethyl tert-butyl ether, 40.6 ppm	0.855
11.97 h, dosed: methyl tert-butyl ether, 4.5 ppm	0.56
17.81 h, dosed: ethyl tert-butyl ether, 4.5 ppm	0.0535
17.95 h, dosed: methyl tert-butyl ether, 38.7 ppm	0.268
18.01 h, dosed: ethyl tert-butyl ether, 40.6 ppm	0.254
18.01 h, dosed: methyl tert-butyl ether, 4.5 ppm	0.155
23.76 h, dosed: ethyl tert-butyl ether, 4.5 ppm	0.0171
23.93 h, dosed: methyl tert-butyl ether, 38.7 ppm	0.126
23.95 h, dosed: methyl tert-butyl ether, 4.5 ppm	0.0371
23.96 h, dosed: ethyl tert-butyl ether, 40.6 ppm	0.0668
29.72 h, dosed: ethyl tert-butyl ether, 4.5 ppm	0.015
29.91 h, dosed: methyl tert-butyl ether, 38.7 ppm	0.0631
29.93 h, dosed: ethyl tert-butyl ether, 40.6 ppm	0.0668
29.96 h, dosed: methyl tert-butyl ether, 4.5 ppm	0.023

C=CCc1ccc(OC)c(OC)c1 [Methyleugenol]
concentration in plasma [µg/mL]
Conditions	[8]	[9]
6 h	0.00614	0.0111
10 min	0.424	0.176

Conditions	concentration in plasma [µg/mL]
[10]	0.0634

O=S(=O)([O-])C(F)(F)C(F)(F)C(F)(F)C(F)(F)C(F)(F)C(F)(F)F.[K+] [Perfluorohexane-1-sulphonic acid – potassium salt]
Conditions	concentration in brain [ng/g]	concentration in kidney [ng/g]	concentration in liver [ng/g]	concentration in plasma [µg/mL]
[11]	1090	–	–	–
[12]	–	–	70300	–
[13]	–	–	57000	–
[14]	–	–	–	55.6
[15]	–	–	25700	–
[16]	–	5570	–	–
[17]	–	–	10200	–
[18]	–	–	87400	–
[19]	–	–	57400	–

c1ccncc1 [Pyridine]
Conditions	concentration in plasma [µg/mL]
[20]	2.31

[21]
Conditions	concentration in plasma [µg/mL]
0.5 h	3.17
6 h	1.62

CC(C)[C@]12CC(=O)[C@H](C)[C@H]1C2 [alpha-Thujone]
Conditions	concentration in brain [ng/g]	concentration in plasma [ng/mL]
[22]	42.5	–
[23]	–	872
[24]	919	–
[25]	–	28.6
[26]	–	2180
[27]	–	23.1
[28]	130	–

OCC(Cl)(Cl)Cl [trichloroethanol (free)]
[29]
Conditions	concentration in blood [µg/mL]
0.2798 h	3.06
0.518 h	2.98
1.034 h	2.89
2.025 h	2.71
4.029 h	2.29
5.972 h	2.03
7.955 h	1.69
9.937 h	1.48
11.96 h	1.27
13.96 h	1.07
15.94 h	1.01
17.94 h	0.738

[29], during exposure
Conditions	concentration in blood [µg/mL]
-58 s	2.86
-3.486 h	0.22
-3.013 h	0.632
-2.028 h	1.48
-0.9832 h	2.28
